Measured values published in article PMC5114172 (Journal of applied toxicology : JAT, 2016).

How the values were obtained:
PBMCs = test: Cell viability, trypan blue exclusion; type: cell-based, human; settings: PBMCs, 6 day
NK cells = test: Cell viability, trypan blue exclusion; type: cell-based, human
[1] = test system: highly purified human NKs; test: IL-1β secretion assay; type: cell-based; settings: for Interleukin 1 beta secreted: NK
How it was run: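 NK cells, MD-PBMCs, PBMCs or granulocytes (1.5 million/mL) or PBMC+granulocytes (0.75 million/mL each), per donor, exposed 24 h, 48 h or 6 days to 0.05–5 μM test compound diluted from DMSO stock, with DMSO controls. Supernatants kept at −70 °C. IL-1β by sandwich ELISA: HRP detection antibody, acid-stopped substrate, A450 against standards. Detection limit 3 pg/mL; triplicates; ANOVA then t test versus control, p<0.05.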

## CCC[CH2][Sn][CH2]CCC [DBT, Dibutyltin]
PBMCs; 0.05 μM DBT
  Percent Viable Cells: 68±45%
PBMCs; 0.1 μM DBT
  Percent Viable Cells: 87±11%
PBMCs; 0.25 μM DBT
  Percent Viable Cells: 69±33%
PBMCs; 0.5 μM DBT
  Percent Viable Cells: 68±13%
PBMCs; 1 μM DBT
  Percent Viable Cells: 43±12%
PBMCs; 2.5 μM DBT
  Percent Viable Cells: 36±25%
PBMCs; 5 μM DBT
  Percent Viable Cells: 42±15%
NK cells; 24 h, 0.05 μM DBT
  Percent Viable Cells: 97±3%
NK cells; 24 h, 0.1 μM DBT
  Percent Viable Cells: 98±2%
NK cells; 24 h, 0.25 μM DBT
  Percent Viable Cells: 98±1%
NK cells; 24 h, 0.5 μM DBT
  Percent Viable Cells: 95±4%
NK cells; 24 h, 1 μM DBT
  Percent Viable Cells: 92±5%
NK cells; 24 h, 2.5 μM DBT
  Percent Viable Cells: 88±1%
NK cells; 24 h, 5 μM DBT
  Percent Viable Cells: 80±7%
  average decrease in viability: 13%
NK cells; 24 h, 0.05–1 μM DBT
  effect on viability compared to the control: no effect
NK cells; 24 h, 2.5 and 5 μM DBT
  decrease in NK cell viability: about 10%
NK cells; 48 h, 0.05 μM DBT
  Percent Viable Cells: 97±0%
NK cells; 48 h, 0.1 μM DBT
  Percent Viable Cells: 96±1%
NK cells; 48 h, 0.25 μM DBT
  Percent Viable Cells: 93±0 %
NK cells; 48 h, 0.5 μM DBT
  Percent Viable Cells: 90±1 %
NK cells; 48 h, 1 μM DBT
  Percent Viable Cells: 79±12%
NK cells; 48 h, 2.5 μM DBT
  Percent Viable Cells: 61±6 %
NK cells; 48 h, 5 μM DBT
  Percent Viable Cells: 64±8 %
NK cells; 48 h, 2.5 and 5 μM DBT
  reductions in viability: around 35%
NK cells; 6 day, 0.05 μM DBT
  Percent Viable Cells: 75±8%
NK cells; 6 day, 0.1 μM DBT
  Percent Viable Cells: 78±7%
NK cells; 6 day, 0.25 μM DBT
  Percent Viable Cells: 74±9%
NK cells; 6 day, 0.5 μM DBT
  Percent Viable Cells: 68±9%
NK cells; 6 day, 1 μM DBT
  Percent Viable Cells: 69±3%
NK cells; 6 day, 2.5 μM DBT
  Percent Viable Cells: 58±7%
NK cells; 6 day, 5 μM DBT
  Percent Viable Cells: 49±19%
NK cells; 6 days, 0.05–1 μM DBT
  change in viability compared to the control: no change
[1]; NK cells, 24 h, across donors
  average of the maximum fold increase in IL-β secretion: 3.5 fold
[1]; NK cells, donor KB169, 0.05 μM (50 nM) DBT
  fold increase in IL-1β secretion: 7.9 fold
[1]; NK cells, donor KB169, 0.1 μM (100 nM) DBT
  fold increase in IL-1β secretion: 6.0 fold
[1]; donor KB130, 24 h, 0.05 μM DBT
  Interleukin 1 beta secreted: 386 ± 41 pg/mL
[1]; donor KB130, 24 h, 0.1 μM DBT
  Interleukin 1 beta secreted: 116 ± 27 pg/mL
[1]; donor KB130, 24 h, 0.25 μM DBT
  Interleukin 1 beta secreted: 17 ± 20 pg/mL
[1]; donor KB130, 48 h, 0.05 μM DBT
  Interleukin 1 beta secreted: 1372 ± 481 pg/mL
[1]; donor KB130, 48 h, 0.1 μM DBT
  Interleukin 1 beta secreted: 298 ± 65 pg/mL
[1]; donor KB130, 48 h, 0.25 μM DBT
  Interleukin 1 beta secreted: 139 ± 46 pg/mL
[1]; donor KB130, 6 day, 0.05 μM DBT
  Interleukin 1 beta secreted: 782 ± 35 pg/mL
[1]; donor KB130, 6 day, 0.1 μM DBT
  Interleukin 1 beta secreted: 550 ± 21 pg/mL
[1]; donor KB130, 6 day, 0.25 μM DBT
  Interleukin 1 beta secreted: 142 ± 27 pg/mL
[1]; donor KB130, 6 day, 0.5 μM DBT
  Interleukin 1 beta secreted: 46 ± 53 pg/mL
[1]; donor KB155, 24 h, 0.05 μM DBT
  Interleukin 1 beta secreted: 2965 ± 1004 pg/mL
[1]; donor KB155, 24 h, 0.1 μM DBT
  Interleukin 1 beta secreted: 2771 ± 70 pg/mL
[1]; donor KB155, 24 h, 0.25 μM DBT
  Interleukin 1 beta secreted: 779 ± 25 pg/mL
[1]; donor KB155, 24 h, 0.5 μM DBT
  Interleukin 1 beta secreted: 28 ± 23 pg/mL
[1]; donor KB155, 48 h, 0.05 μM DBT
  Interleukin 1 beta secreted: 5235 ± 531 pg/mL
[1]; donor KB155, 48 h, 0.1 μM DBT
  Interleukin 1 beta secreted: 4588 ± 130 pg/mL
[1]; donor KB155, 48 h, 0.25 μM DBT
  Interleukin 1 beta secreted: 1598 ± 450 pg/mL
[1]; donor KB155, 48 h, 0.5 μM DBT
  Interleukin 1 beta secreted: 130 ± 39 pg/mL
[1]; donor KB155, 6 day, 0.05 μM DBT
  Interleukin 1 beta secreted: 1625 ± 164 pg/mL
[1]; donor KB155, 6 day, 0.1 μM DBT
  Interleukin 1 beta secreted: 1572 ± 245 pg/mL
[1]; donor KB155, 6 day, 0.25 μM DBT
  Interleukin 1 beta secreted: 960 ± 152 pg/mL
[1]; donor KB155, 6 day, 0.5 μM DBT
  Interleukin 1 beta secreted: 138 ± 43 pg/mL
[1]; donor KB169, 24 h, 0.05 μM DBT
  Interleukin 1 beta secreted: 1551 ± 25 pg/mL
[1]; donor KB169, 24 h, 0.1 μM DBT
  Interleukin 1 beta secreted: 1173 ± 69 pg/mL
[1]; donor KB169, 24 h, 0.25 μM DBT
  Interleukin 1 beta secreted: 796 ± 137 pg/mL
[1]; donor KB169, 24 h, 0.5 μM DBT
  Interleukin 1 beta secreted: 114 ± 21 pg/mL
[1]; donor KB169, 48 h, 0.05 μM DBT
  Interleukin 1 beta secreted: 341 ± 10 pg/mL
[1]; donor KB169, 48 h, 0.1 μM DBT
  Interleukin 1 beta secreted: 367 ± 53 pg/mL
[1]; donor KB169, 48 h, 0.25 μM DBT
  Interleukin 1 beta secreted: 262 ± 14 pg/mL
[1]; donor KB169, 6 day, 0.05 μM DBT
  Interleukin 1 beta secreted: 453 ± 91 pg/mL
[1]; donor KB169, 6 day, 0.1 μM DBT
  Interleukin 1 beta secreted: 602 ± 257 pg/mL
[1]; donor KB169, 6 day, 0.25 μM DBT
  Interleukin 1 beta secreted: 511 ± 227 pg/mL
[1]; donor KB169, 6 day, 0.5 μM DBT
  Interleukin 1 beta secreted: 157 ± 61 pg/mL
